For experiment [1], the target named is T1, Angiotensin-converting enzyme (Oryctolagus cuniculus) (UniProt P12822).
T1 sequence (whole entry): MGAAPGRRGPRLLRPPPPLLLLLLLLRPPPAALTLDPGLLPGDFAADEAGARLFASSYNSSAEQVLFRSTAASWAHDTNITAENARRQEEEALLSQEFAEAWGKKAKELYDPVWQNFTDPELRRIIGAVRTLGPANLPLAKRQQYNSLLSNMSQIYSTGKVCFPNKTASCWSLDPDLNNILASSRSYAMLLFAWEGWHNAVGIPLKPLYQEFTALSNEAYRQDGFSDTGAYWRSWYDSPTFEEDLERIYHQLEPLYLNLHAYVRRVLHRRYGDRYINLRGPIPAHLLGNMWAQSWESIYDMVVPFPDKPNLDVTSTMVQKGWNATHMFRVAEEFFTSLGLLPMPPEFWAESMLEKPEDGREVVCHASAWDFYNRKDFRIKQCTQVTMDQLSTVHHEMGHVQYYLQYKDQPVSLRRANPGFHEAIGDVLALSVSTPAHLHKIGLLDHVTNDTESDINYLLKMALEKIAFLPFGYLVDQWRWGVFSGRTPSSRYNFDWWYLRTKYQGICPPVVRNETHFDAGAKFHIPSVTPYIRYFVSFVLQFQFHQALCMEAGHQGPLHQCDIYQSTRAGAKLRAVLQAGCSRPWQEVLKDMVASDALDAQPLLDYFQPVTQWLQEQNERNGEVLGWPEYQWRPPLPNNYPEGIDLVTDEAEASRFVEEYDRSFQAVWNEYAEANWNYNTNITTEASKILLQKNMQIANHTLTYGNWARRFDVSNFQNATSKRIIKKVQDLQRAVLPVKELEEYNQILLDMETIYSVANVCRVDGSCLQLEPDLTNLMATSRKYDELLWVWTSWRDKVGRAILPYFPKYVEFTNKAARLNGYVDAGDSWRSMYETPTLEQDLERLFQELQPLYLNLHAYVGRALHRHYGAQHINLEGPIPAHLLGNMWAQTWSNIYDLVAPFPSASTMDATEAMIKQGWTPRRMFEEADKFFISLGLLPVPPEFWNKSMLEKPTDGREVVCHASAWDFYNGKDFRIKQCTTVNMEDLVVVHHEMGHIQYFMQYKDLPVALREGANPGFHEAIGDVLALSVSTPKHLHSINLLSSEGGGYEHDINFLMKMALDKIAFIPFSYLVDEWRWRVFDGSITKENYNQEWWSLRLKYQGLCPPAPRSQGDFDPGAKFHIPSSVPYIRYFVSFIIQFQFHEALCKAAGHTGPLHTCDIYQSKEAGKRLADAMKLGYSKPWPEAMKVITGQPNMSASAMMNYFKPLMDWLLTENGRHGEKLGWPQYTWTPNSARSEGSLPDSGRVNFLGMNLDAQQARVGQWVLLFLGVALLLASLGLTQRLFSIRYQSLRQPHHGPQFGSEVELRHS
As to the kind of experiment: In vitro stability of compound (0.5 uM) to inhibit NAcSDKP hydrolysis by rabbit lung Angiotensin I converting enzyme after 30 minutes incubation. The method, boiled down:
(§1)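 Rabbit lung ACE (0.1 unit/mL final) in Tris-maleate buffer pH 7 (100 mM Tris, 50 mM NaCl, 10^-5 M ZnSO4). Analogue (final 0.5, 5 or 50 µM) preincubated with enzyme 30 min at 37 °C. NAcSD[3H]KP (tritium on lysine side chain) plus cold peptide, 5 µM final, then added for 30 min at 37 °C. Frozen at -80 °C and run on high-voltage paper electrophoresis. Residual labelled substrate radioactivity compared with t=0. Duplicates, mean of two experiments.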

Experiment [2] concerns the target T1, Angiotensin-converting enzyme (Oryctolagus cuniculus). As to the kind of experiment: In vitro stability of compound (5 uM) to inhibit NAcSDKP hydrolysis by rabbit lung Angiotensin I converting enzyme after 30 minutes incubation. The method, boiled down: as §1
Experiment [3] has the same target. As to the kind of experiment: In vitro stability of compound (50 uM) to inhibit NAcSDKP hydrolysis by rabbit lung Angiotensin I converting enzyme after 30 minutes incubation. The method, boiled down: as §1
Experiment [4] has the same target. As to the kind of experiment: In vitro stability of compound toward enzymatic degradation by rabbit lung Angiotensin I converting enzyme after 24 hr incubation. The method, boiled down:
(§2)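 Degradation assay: rabbit lung ACE preincubated 30 min at 37 °C in Tris-maleate pH 7 (100 mM Tris, 50 mM NaCl, 10^-5 M ZnSO4). Peptide then added at 50 µM final with enzyme at 0.1 unit/mL, 37 °C for 30 min or 24 h. Stopped with 1% TFA, then RP-HPLC at 215 nm. Residual intact peptide read from peak area against t=0 and a 5-50 calibration curve. Mean of two experiments in triplicate.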

The target is the same in experiment [5]. As to the kind of experiment: In vitro stability of compound toward enzymatic degradation by rabbit lung Angiotensin I converting enzyme after 30 minutes incubation. Put shortly: as §2
Experiment [6] shares this target. The experiment can be described thus: In vitro stability of compound (51 uM) to inhibit NAcSDKP hydrolysis by rabbit lung Angiotensin I converting enzyme after 30 minutes incubation. Put shortly:
as §1

Peptide text beside a SMILES is read from it. * marks the point of attachment. Pyrrolidide = C1CCN(*)C1

This passage reports Residual peptide results from ChEMBL document CHEMBL1130250, “NAcSDKP analogues resistant to angiotensin-converting enzyme” (J Med Chem, 1997).

As for `CC(=O)N[C@@H](CO)C(=O)N[C@@H](CC(=O)O)C(=O)N[C@@H](CCCCN)CN1CCC[C@H]1C(=O)O`, the Residual peptide was 47.3% in experiment [1]; 48.8% in experiment [2]; 50.3% in experiment [3]; 99.4% in experiment [4]; 99.7% in experiment [5].

As to `CC(=O)N[C@@H](CO)C(=O)N[C@H](CN[C@@H](CCCCN)C(=O)N1CCC[C@H]1C(=O)O)CC(=O)O`, the Residual peptide amounted to 46% in experiment [1]; 49.3% in experiment [2]; 41.7% in experiment [3]; 100% in experiment [4]; 100% in experiment [5].

In turn, `CC(=O)N[C@@H](CO)C(=O)N[C@@H](CC(=O)O)C(=O)N[C@@H](CCCCN)C(=O)N1CCC[C@H]1C(=O)O` (Ac-SDKP-OH) gave a Residual peptide in experiment [5] of 43.6%.

As for `CC(=O)N[C@@H](CO)C(=O)N[C@@H](CC(=O)O)C(=O)N[C@@H](CCCCN)C(=O)N1CCCC1` (Ac-Ser-Asp-Lys-Pyrrolidide), the Residual peptide was 0% in experiment [4] and 36.2% in experiment [5].

With `CC(=O)N[C@@H](CO)C(=O)N[C@@H](CC(=O)O)C(=O)N[C@@H](CCCCN)C(=O)N1CCC[C@H]1C(N)=O` (Ac-SDKP-NH2), the Residual peptide in experiment [1] is 46%; in experiment [2] it was 50.1%; in experiment [3], 49.7%; in experiment [4], 96.7%; in experiment [5], 99.9%.

In the case of `CC(=O)N[C@@H](CO)CN[C@@H](CC(=O)O)C(=O)N[C@@H](CCCCN)C(=O)N1CCC[C@H]1C(=O)O`, the Residual peptide in experiment [1] was 46.9%; in experiment [3], 46.7%; in experiment [6] it was 54%; in experiment [4] it was 97.6%; in experiment [5], 99.7%.
